Laboratory results as given in ChEMBL document CHEMBL1671684, “In vitro resistance profile of the hepatitis C virus NS3/4A protease inhibitor TMC435” (Antimicrob Agents Chemother, 2010).
Activity calls are given as the source filed them. No cut-off for these calls is given here.

Assays:
[1] = system: Hepatitis C virus; assay: Antiviral activity against Hepatitis C virus subtype 1b expressing NS3 V36M mutant infected in HuH7 cells after 48 hrs by luciferase reporter assay; assay type: functional, organism-based, Hepacivirus hominis; conditions: genotype 1b, Huh-7, 48 h
In short: (§1)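 Genotype 1b con1 subgenomic bicistronic replicon (clone ET) with luciferase reporter and adaptive mutations E1202G, T1280I, K1846T, carrying site-directed NS3 single or double mutations. 10 μg wild-type or mutant replicon RNA electroporated into Huh7-lunet cells, seeded 4,000 cells/well over a nine-point inhibitor dilution series, 48 h at 37°C, 5% CO2, then luminescence read. EC50 taken as median of individual experiments; fold change relative to parental replicon EC50.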

[2] = system: Hepatitis C virus; assay: Antiviral activity against Hepatitis C virus subtype 1b expressing NS3 F43I mutant infected in HuH7 cells after 48 hrs by luciferase reporter assay; assay type: functional, organism-based, Hepacivirus hominis; conditions: genotype 1b, Huh-7, 48 h; in short: as §1
[3] = system: Hepatitis C virus; assay: Antiviral activity against Hepatitis C virus subtype 1b expressing NS3 F43V mutant infected in HuH7 cells after 48 hrs by luciferase reporter assay; assay type: functional, organism-based, Hepacivirus hominis; conditions: genotype 1b, Huh-7, 48 h; in short: as §1
[4] = system: Hepatitis C virus; assay: Antiviral activity against Hepatitis C virus subtype 1b expressing NS3 T54S mutant infected in HuH7 cells after 48 hrs by luciferase reporter assay; assay type: functional, organism-based, Hepacivirus hominis; conditions: genotype 1b, Huh-7, 48 h; in short: as §1
[5] = system: Hepatitis C virus; assay: Antiviral activity against Hepatitis C virus subtype 1b expressing NS3 Q80H mutant infected in HuH7 cells after 48 hrs by luciferase reporter assay; assay type: functional, organism-based, Hepacivirus hominis; conditions: genotype 1b, Huh-7, 48 h; in short: as §1
[6] = system: Hepatitis C virus; assay: Antiviral activity against Hepatitis C virus subtype 1b expressing NS3 Q80K mutant infected in HuH7 cells after 48 hrs by luciferase reporter assay; assay type: functional, organism-based, Hepacivirus hominis; conditions: genotype 1b, Huh-7, 48 h; in short: as §1
[7] = system: Hepatitis C virus; assay: Antiviral activity against Hepatitis C virus subtype 1b expressing NS3 Q80G mutant infected in HuH7 cells after 48 hrs by luciferase reporter assay; assay type: functional, organism-based, Hepacivirus hominis; conditions: genotype 1b, Huh-7, 48 h; in short: as §1
[8] = system: Hepatitis C virus; assay: Antiviral activity against Hepatitis C virus subtype 1b expressing NS3 Q80L mutant infected in HuH7 cells after 48 hrs by luciferase reporter assay; assay type: functional, organism-based, Hepacivirus hominis; conditions: genotype 1b, Huh-7, 48 h; in short: as §1
[9] = system: Hepatitis C virus; assay: Antiviral activity against Hepatitis C virus subtype 1b expressing NS3 A156S mutant infected in HuH7 cells after 48 hrs by luciferase reporter assay; assay type: functional, organism-based, Hepacivirus hominis; conditions: genotype 1b, Huh-7, 48 h; in short: as §1
[10] = system: Hepatitis C virus; assay: Antiviral activity against Hepatitis C virus subtype 1b expressing NS3 A156T mutant infected in HuH7 cells after 48 hrs by luciferase reporter assay; assay type: functional, organism-based, Hepacivirus hominis; conditions: genotype 1b, Huh-7, 48 h; in short: as §1
[11] = system: Hepatitis C virus; assay: Antiviral activity against Hepatitis C virus subtype 1b expressing NS3 V170A mutant infected in HuH7 cells after 48 hrs by luciferase reporter assay; assay type: functional, organism-based, Hepacivirus hominis; conditions: genotype 1b, Huh-7, 48 h; in short: as §1
[12] = system: Hepatitis C virus; assay: Antiviral activity against Hepatitis C virus subtype 1b expressing NS3 F43S and Q80R mutant infected in HuH7 cells after 48 hrs by luciferase reporter assay; assay type: functional, organism-based, Hepacivirus hominis; conditions: genotype 1b, Huh-7, 48 h; in short: as §1
[13] = system: Hepatitis C virus; assay: Antiviral activity against Hepatitis C virus subtype 1b expressing NS3 Q80R and D168E mutant infected in HuH7 cells after 48 hrs by luciferase reporter assay; assay type: functional, organism-based, Hepacivirus hominis; conditions: genotype 1b, Huh-7, 48 h; in short: as §1
[14] = system: Hepatitis C virus; assay: Ratio of EC50 for Hepatitis C virus subtype 1b expressing NS3 R109K mutant to EC50 for Hepatitis C virus subtype 1b expressing WT NS3 infected in HuH7 cells after 48 hrs by luciferase reporter assay; assay type: functional, Hepacivirus hominis, genotype 1b, Huh-7
In short: (§2)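 Transient replicon assay: site-directed single or multiple NS3 mutations engineered into genotype 1b (con1, clone ET) subgenomic bicistronic replicon with luciferase reporter and adaptive mutations E1202G, T1280I, K1846T. Huh7-lunet cells electroporated with 10 μg wild-type or mutant replicon RNA, seeded 4,000 cells/well with nine-point inhibitor dilution; 48 h, 37°C, 5% CO2; luminescence read-out. EC50 as median of individual experiments; fold change versus parental replicon EC50.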

[15] = system: Hepatitis C virus; assay: Ratio of EC50 for Hepatitis C virus subtype 1b expressing NS3 R155T mutant to EC50 for Hepatitis C virus subtype 1b expressing WT NS3 infected in HuH7 cells after 48 hrs by luciferase reporter assay; assay type: functional, Hepacivirus hominis, genotype 1b, Huh-7; in short: as §2
[16] = system: Hepatitis C virus; assay: Ratio of EC50 for Hepatitis C virus subtype 1b expressing NS3 A156T mutant to EC50 for Hepatitis C virus subtype 1b expressing WT NS3 infected in HuH7 cells after 48 hrs by luciferase reporter assay; assay type: functional, Hepacivirus hominis, genotype 1b, Huh-7; in short: as §1
[17] = system: Hepatitis C virus; assay: Ratio of EC50 for Hepatitis C virus subtype 1b expressing NS3 Q80R and R155K mutant to EC50 for Hepatitis C virus subtype 1b expressing WT NS3 infected in HuH7 cells after 48 hrs by luciferase reporter assay; assay type: functional, Hepacivirus hominis, genotype 1b, Huh-7; in short: as §2
[18] = system: Hepatitis C virus; assay: Antiviral activity against Hepatitis C virus subtype 1b expressing NS3 Q41R mutant infected in HuH7 cells after 48 hrs by luciferase reporter assay; assay type: functional, organism-based, Hepacivirus hominis; conditions: genotype 1b, Huh-7, 48 h; in short: as §1
[19] = system: Hepatitis C virus; assay: Ratio of EC50 for Hepatitis C virus subtype 1b expressing NS3 Q41R mutant to EC50 for Hepatitis C virus subtype 1b expressing WT NS3 infected in HuH7 cells after 48 hrs by luciferase reporter assay; assay type: functional, Hepacivirus hominis, genotype 1b, Huh-7; in short: as §2
[20] = Inhibition of Hepatitis C virus subtype 1a NS3/4A protease
[21] = system: Hepatitis C virus; assay: Inhibition of Hepatitis C virus subtype 1b NS3/4A protease
[22] = system: Hepatitis C virus; assay: Antiviral activity against Hepatitis C virus subtype 1b infected in HuH7 cells after 72 hrs by luciferase reporter gene assay; conditions: genotype 1b, Huh-7, 72 h
[23] = Inhibition of Hepatitis C virus subtype 4a NS3/4A protease
[24] = Inhibition of Hepatitis C virus subtype 6a NS3/4A protease
[25] = system: Hepatitis C virus; assay: Antiviral activity against Hepatitis C virus subtype 2a JFH1 infected in HuH7.5 cells assessed as reduction in cellular viral RNA levels normalized to RPL13A RNA levels at 500 nM after 3 days by TaqMan RT-PCR; assay type: functional, organism-based; conditions: Hepacivirus hominis
[26] = system: Hepatitis C virus; assay: Antiviral activity against Hepatitis C virus subtype 2a JFH1 infected in HuH7.5 cells assessed as occurrence of the viral-induced CPE at 4000 nM after 3 days by luciferase reporter assay; assay type: functional, organism-based; conditions: Hepacivirus hominis
[27] = system: Hepatitis C virus; assay: Antiviral activity against Hepatitis C virus subtype 2a JFH1 infected in HuH7.5 cells assessed as viral RNA replication after initial decline at 500 nM after 3 days by TaqMan RT-PCR; assay type: functional, organism-based; conditions: Hepacivirus hominis
[28] = system: Hepatitis C virus; assay: Antiviral activity against Hepatitis C virus subtype 2a JFH1 infected in HuH7.5 cells assessed as viral RNA replication after initial decline at 4000 nM after 3 days by TaqMan RT-PCR; assay type: functional, organism-based; conditions: Hepacivirus hominis
[29] = system: Hepatitis C virus; assay: Antiviral activity against Hepatitis C virus infected in HuH7 cells assessed as cell viability at 10 times EC50 after 2 to 3 weeks by neutral red assay in presence of 1,000 ug/ml G418; assay type: functional, organism-based; conditions: Hepacivirus hominis; Huh-7
In short: (§3)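 Huh7-Luc genotype 1b (con1, clone ET) replicon cells, 20,000 per 10-cm dish in DMEM with 1,000 μg/ml G418. Cells got one inhibitor or a two-inhibitor combination, dosed as multiples of each inhibitor's EC50 from a genotype 1b luciferase replicon assay. Held at 37°C, 5% CO2, with medium plus compound refreshed twice weekly. After 2–3 weeks, surviving colonies were stained with neutral red and counted. Three independent experiments.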

[30] = system: Hepatitis C virus; assay: Antiviral activity against Hepatitis C virus infected in HuH7 cells assessed as cell viability at 25 times EC50 after 2 to 3 weeks by neutral red assay in presence of 1,000 ug/ml G418; assay type: functional, organism-based; conditions: Hepacivirus hominis; Huh-7; in short: as §3

## CC(C)(C)NC(=O)N[C@H](C(=O)N1C[C@H]2[C@@H]([C@H]1C(=O)NC(CC1CCC1)C(=O)C(N)=O)C2(C)C)C(C)(C)C (some centres not stated) [BOCEPREVIR]
[1]
  EC50: 217 nM
[2]
  EC50: 242 nM
[3]
  EC50: 527 nM
[4]
  EC50: 1110 nM
[5]
  EC50: 78 nM
[6]
  EC50: 94 nM
[7]
  EC50: 127 nM
[8]
  EC50: 133 nM
[9]
  EC50: 525 nM
[10]
  EC50: 7230 nM
[11]
  EC50: 1550 nM
[12]
  EC50: 1550 nM
[13]
  EC50: 62 nM
[14]
  Ratio EC50: 1
[15]
  Ratio EC50: 51
[16]
  Ratio EC50: 65
[17]
  Ratio EC50: 2.7

## COc1ccc2c(O[C@@H]3C[C@H]4C(=O)N[C@]5(C(=O)O)C[C@H]5/C=C\CCCCC[C@H](NC(=O)OC5CCCC5)C(=O)N4C3)cc(-c3csc(NC(C)C)n3)nc2c1 [CILUPREVIR]
[1]
  EC50: 2.4 nM
[18]
  EC50: 2.3 nM
[2]
  EC50: 0.4 nM
[3]
  EC50: 0.4 nM
[4]
  EC50: 0.9 nM
[5]
  EC50: 1.2 nM
[6]
  EC50: 1 nM
[7]
  EC50: 3 nM
[9]
  EC50: 1.7 nM
[10]
  EC50: 1070 nM
[12]
  EC50: 0.4 nM
[13]
  EC50: 87 nM
[19]
  Ratio EC50: 2.8
[14]
  Ratio EC50: 0.7
[15]
  Ratio EC50: 562
[16]
  Ratio EC50: 1344
[17]
  Ratio EC50: 772

## COc1ccc2c(O[C@@H]3C[C@H]4C(=O)N[C@]5(C(=O)NS(=O)(=O)C6CC6)C[C@H]5/C=C\CCCCN(C)C(=O)[C@@H]4C3)cc(-c3nc(C(C)C)cs3)nc2c1C [SIMEPREVIR]
[20]
  Ki: 0.4 nM
[21]
  Ki: 0.5 nM
[22]
  EC50: 8 nM
[23]
  IC50: < 13 nM
[24]
  IC50: < 13 nM
[25]
  inhibition: Active
[26]
  inhibition: Active
[27]
  inhibition: inactive
[28]
  inhibition: inactive
[1]
  EC50: 20 nM
[18]
  EC50: 18 nM
[2]
  EC50: 562 nM
[3]
  EC50: 626 nM
[4]
  EC50: 5.4 nM
[5]
  EC50: 41 nM
[6]
  EC50: 62 nM
[7]
  EC50: 22 nM
[8]
  EC50: 12 nM
[9]
  EC50: 3 nM
[10]
  EC50: 377 nM
[11]
  EC50: 22 nM
[12]
  EC50: 1820 nM
[13]
  EC50: 5900 nM
[19]
  Ratio EC50: 1.7
[14]
  Ratio EC50: 0.7
[15]
  Ratio EC50: 24
[16]
  Ratio EC50: 44
[17]
  Ratio EC50: 270
[29]
  inhibition: inactive
[30]
  inhibition: inactive

## CCC[C@H](NC(=O)[C@@H]1[C@H]2CCC[C@H]2CN1C(=O)[C@@H](NC(=O)[C@@H](NC(=O)c1cnccn1)C1CCCCC1)C(C)(C)C)C(=O)C(=O)NC1CC1 [TELAPREVIR]
[1]
  EC50: 886 nM
[6]
  EC50: 147 nM
[7]
  EC50: 202 nM
[9]
  EC50: 3110 nM
[10]
  EC50: 20300 nM
[14]
  Ratio EC50: 0.8
[15]
  Ratio EC50: 74
[16]
  Ratio EC50: 105
